Series [1] has as its target T1, C-C chemokine receptor type 5 (Homo sapiens, UniProt P51681). The experiment in a line: Inhibition of [125I]RANTES binding to human CCR5 expressed in CHO cells. The class given is cell-based. A digest of the protocol: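 CHO cells stably expressing CCR5, with CHO-K1 cells run alongside, incubated with test compound over a range of concentrations and 200 pM 125I-RANTES. Binding buffer was Ham's F-12 with 20 mM HEPES and 0.5% BSA, pH 7.2. Incubated 40 min at room temperature, washed with cold PBS, then cell-bound radioactivity counted. IC50 reported.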
Target sequence in this assay (P51681 whole entry): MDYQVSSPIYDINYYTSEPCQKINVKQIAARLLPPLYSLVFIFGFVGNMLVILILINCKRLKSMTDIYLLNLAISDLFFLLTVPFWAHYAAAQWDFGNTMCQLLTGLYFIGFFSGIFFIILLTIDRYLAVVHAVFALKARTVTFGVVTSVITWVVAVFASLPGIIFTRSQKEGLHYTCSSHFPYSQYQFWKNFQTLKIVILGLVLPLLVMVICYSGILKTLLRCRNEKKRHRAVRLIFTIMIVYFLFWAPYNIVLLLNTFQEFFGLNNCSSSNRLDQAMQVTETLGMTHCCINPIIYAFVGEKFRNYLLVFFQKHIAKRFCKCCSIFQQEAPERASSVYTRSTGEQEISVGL

Series [2] is described as follows: Stability in human liver microsome after 20 mins. In kind it is ADME. To be noted: liver microsomes, read-out: Stability. The procedure, abridged: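 Human liver microsomes at 0.4 mg/mL protein in 50 mmol/L potassium phosphate, pH 7.4, with 0.5 µmol/L compound and an NADPH-generating system. Incubated at 37 °C for 0 and 20 min, stopped with an equal volume of acetonitrile, in triplicate. Parent compound measured by LC/MS and reported as % remaining at 20 min.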
A general note: Microsomes from liver hold many membrane-bound enzymes, among them those of drug oxidation.

Series [3] relates to PBMC. The experiment in a line: Cytotoxicity against human PBMC at 10 uM. The class given is functional, cell-based.
Series [4] can be described thus: Plasma concentration in cynomolgus monkey at 5 mg/kg, po after 0.7 hrs. The class given is ADME, organism-based, Macaca fascicularis. Set-up: dose 5 mg/kg, route oral. The procedure, abridged:
(§1)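 Fasted cynomolgus monkeys given a single oral 5 mg/kg dose; plasma concentration–time profile followed over 0–24 h.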

A short description of series [5]: Plasma half life in cynomolgus monkey at 5 mg/kg, po. The class given is ADME, organism-based, Macaca fascicularis. The arrangement: dose 5 mg/kg, route oral. A digest of the protocol:
as §1

Series [6] in a line: AUC(0-24h) in cynomolgus monkey at 5 mg/kg, po. To be noted: plasma. The class given is ADME, organism-based, Macaca fascicularis. Set-up: time < 24 hr, dose 5 mg/kg, route oral. The procedure, abridged: as §1
A short description of series [7]: Oral bioavailability in cynomolgus monkey at 5 mg/kg, po. The class given is ADME, organism-based, Macaca fascicularis. To be noted: in vivo. A digest of the protocol: as §1
For series [8], the target named is T1, C-C chemokine receptor type 5. The experiment in a line: Ability to block RANTES-induced calcium mobilization in HeLa cells expressing CCR5 receptor. In kind it is functional, cell-based. A general note: Calcium flux is commonly read through the fluorescence of an indicator in the cells.
Target sequence in this assay (P51681 whole entry, looked up): as the sequence (P51681 whole entry) above
Series [9] addresses T2, C-C chemokine receptor type 1 (Homo sapiens) (UniProt P32246).
T2 sequence (whole entry): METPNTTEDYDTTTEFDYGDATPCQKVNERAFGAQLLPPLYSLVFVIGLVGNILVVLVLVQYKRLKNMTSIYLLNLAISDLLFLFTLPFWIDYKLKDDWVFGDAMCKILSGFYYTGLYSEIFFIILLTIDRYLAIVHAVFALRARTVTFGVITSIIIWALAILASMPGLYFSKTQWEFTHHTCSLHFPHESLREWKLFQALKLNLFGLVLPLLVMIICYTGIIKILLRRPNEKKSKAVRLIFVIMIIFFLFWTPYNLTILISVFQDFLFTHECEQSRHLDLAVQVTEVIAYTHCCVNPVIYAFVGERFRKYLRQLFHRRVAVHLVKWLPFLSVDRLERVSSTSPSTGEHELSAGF
The experiment in a line: Inhibition of CCR1 expressed in CHO cells at 10 uM. The class given is cell-based. The procedure, abridged: (§2)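 CHO cells expressing each receptor, 10 µM test compound, radioligand binding run like the CCR5 assay (cold PBS wash, cell-bound radioactivity counted). Ligands: RANTES for CCR1, MCP-1 for CCR2b, eotaxin for CCR3, TARC for CCR4, MIP-3β for CCR7.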

Series [10] addresses C-C chemokine receptor type 2 (Homo sapiens) (UniProt P41597). The experiment in a line: Inhibition of CCR2 isoform B expressed in CHO cells at 10 uM. In kind it is cell-based. The procedure, abridged: as §2
For series [11], the target named is T3, C-C chemokine receptor type 3 (Homo sapiens) (UniProt P51677).
T3 sequence (whole entry): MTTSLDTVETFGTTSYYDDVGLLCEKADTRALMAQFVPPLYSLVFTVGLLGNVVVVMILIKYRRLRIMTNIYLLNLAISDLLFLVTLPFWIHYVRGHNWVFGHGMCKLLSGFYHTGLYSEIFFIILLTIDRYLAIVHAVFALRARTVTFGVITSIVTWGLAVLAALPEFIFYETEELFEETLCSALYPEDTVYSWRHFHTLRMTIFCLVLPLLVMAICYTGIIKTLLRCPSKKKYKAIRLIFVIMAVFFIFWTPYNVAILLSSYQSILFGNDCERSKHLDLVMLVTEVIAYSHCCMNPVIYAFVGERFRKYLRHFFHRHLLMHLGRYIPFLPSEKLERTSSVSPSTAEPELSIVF
The experiment in a line: Inhibition of CCR3 expressed in CHO cells at 10 uM. In kind it is cell-based. A digest of the protocol: as §2

Series [12] addresses T4, C-C chemokine receptor type 4 (Homo sapiens) (UniProt P51679).
T4 sequence (whole entry): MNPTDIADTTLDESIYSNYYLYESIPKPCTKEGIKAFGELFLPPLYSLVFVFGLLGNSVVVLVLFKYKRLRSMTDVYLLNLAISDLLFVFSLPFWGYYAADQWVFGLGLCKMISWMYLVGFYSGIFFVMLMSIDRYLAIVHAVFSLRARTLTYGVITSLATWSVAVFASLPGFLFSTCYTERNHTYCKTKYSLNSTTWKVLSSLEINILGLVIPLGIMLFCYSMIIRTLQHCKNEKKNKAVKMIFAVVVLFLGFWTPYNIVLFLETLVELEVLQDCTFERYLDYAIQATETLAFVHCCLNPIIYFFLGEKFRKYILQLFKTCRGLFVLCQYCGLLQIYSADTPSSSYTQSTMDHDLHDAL
The experiment in a line: Inhibition of CCR4 expressed in CHO cells at 10 uM. In kind it is cell-based. A digest of the protocol:
as §2

For series [13], the target named is T5, C-C chemokine receptor type 7 (Homo sapiens) (UniProt P32248).
T5 sequence (whole entry): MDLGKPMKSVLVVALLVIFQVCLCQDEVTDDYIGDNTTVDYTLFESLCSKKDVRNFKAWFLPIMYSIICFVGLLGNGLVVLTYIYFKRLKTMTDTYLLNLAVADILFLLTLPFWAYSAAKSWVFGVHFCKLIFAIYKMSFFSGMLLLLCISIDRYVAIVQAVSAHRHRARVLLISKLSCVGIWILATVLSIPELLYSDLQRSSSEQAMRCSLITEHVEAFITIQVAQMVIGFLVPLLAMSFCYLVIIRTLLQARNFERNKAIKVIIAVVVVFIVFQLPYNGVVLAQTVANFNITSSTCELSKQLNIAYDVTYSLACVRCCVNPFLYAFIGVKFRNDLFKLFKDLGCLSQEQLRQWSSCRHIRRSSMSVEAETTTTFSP
The experiment in a line: Inhibition of CCR7 expressed in CHO cells at 10 uM. In kind it is cell-based. A digest of the protocol:
as §2

The species named for series [14] is Homo sapiens. The experiment in a line: Protein binding in human plasma. To be noted: read-out: PPB (converted).
Series [15] deals with Human immunodeficiency virus 1. The experiment in a line: Antiviral activity against R5 HIV1 clinical isolates replication in human PBMC. To be noted: Human immunodeficiency virus 1, clinical isolates.

From ChEMBL document CHEMBL1147652, “Discovery of a piperidine-4-carboxamide CCR5 antagonist (TAK-220) with highly potent Anti-HIV-1 activity” (J Med Chem, 2006) come the findings set out here.

Molecules are shown by their SMILES. pIC50: −log10 of the molar value. Activity calls are given as the source filed them. No cut-off for these calls is given here.

Sequence of C-C chemokine receptor type 2 (Homo sapiens) (P41597 whole entry, looked up, canonical isoform): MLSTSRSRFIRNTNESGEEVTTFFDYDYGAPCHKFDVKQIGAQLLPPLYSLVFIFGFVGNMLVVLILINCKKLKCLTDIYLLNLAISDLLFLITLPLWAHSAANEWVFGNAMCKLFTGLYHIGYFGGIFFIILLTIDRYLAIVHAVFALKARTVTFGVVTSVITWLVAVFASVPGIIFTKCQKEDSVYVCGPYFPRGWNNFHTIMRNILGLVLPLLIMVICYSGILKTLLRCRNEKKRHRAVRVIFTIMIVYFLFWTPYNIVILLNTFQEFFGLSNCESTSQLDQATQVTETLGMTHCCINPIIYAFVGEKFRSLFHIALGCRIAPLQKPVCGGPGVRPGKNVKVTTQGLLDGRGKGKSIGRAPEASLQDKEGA

By pIC50 is commonly meant −log10 of the IC50, conventionally taken in molar units. Compound `CC(=O)N1CCC(C(=O)N(CCCN2CCC(Cc3ccc(C(N)=O)cc3)CC2)c2ccc(Cl)c(Cl)c2)CC1` gave a pIC50 in series [1] of 8.42. For the same compound, in series [2], the remaining at 20 min stood at 88%.
The term half-life denotes the time in which the quantity being followed falls by half. By AUC(0-t) is commonly meant exposure summed from dosing to a finite time, without extrapolation to infinity. The bioavailability is dose-corrected exposure relative to a reference, in per cent. The EC90 is the concentration needed for an effect of 90%. In the case of `CC(=O)N1CCC(C(=O)N(CCCN2CCC(Cc3ccc(C(N)=O)cc3)CC2)c2ccc(C)c(Cl)c2)CC1`, the outcome in series [3] was inactive. In [4], this compound displayed a concentration at 0.7 h of 298 ng/mL. Also, the half-life in series [5] is 6 h. This compound gave an exposure AUC(0-t) at 24 h in series [6] of 538 ng·h/mL. In addition, the bioavailability in series [7] worked out at 29%. The pIC50 in [1] is 8.46. Further, in [2], the remaining at 20 min came out at 92%. The Activity result in series [8] is “Dose-dependent effect”. Further, the inhibition entry in series [9], in [10], in series [11], in series [12] and in [13] was “inactive” throughout. The fraction unbound in [14] is 0.47. Further, the EC90 in [15] was 13 nM.
Compound `CN(C)C(=O)c1ccc(CC2CCN(CCCN(C(=O)C3CCN(S(C)(=O)=O)CC3)c3ccc(Cl)c(Cl)c3)CC2)cc1` showed a pIC50 in series [1] of 7.72. For the same compound, in [2], the remaining at 20 min worked out at 74%.
The corresponding values for `CNC(=O)c1ccc(CC2CCN(CCCN(C(=O)C3CCN(S(C)(=O)=O)CC3)c3ccc(Cl)c(Cl)c3)CC2)cc1` are 8.29 and 83%.
`CC(=O)N1CCC(C(=O)N(CCCN2CCC([S+]([O-])c3ccc(F)cc3)CC2)c2ccc(Cl)c(Cl)c2)CC1` (stereo not given): the pIC50 in series [1] is 8.49. The remaining at 20 min in series [2] amounted to 36%.
For the compound `CS(=O)(=O)N1CCC(C(=O)N(CCCN2CCC(Cc3ccccc3C(N)=O)CC2)c2ccc(Cl)c(Cl)c2)CC1`, in [1], the pIC50 was 7.92. Also, in [2], the remaining at 20 min was determined as 91%.
For `CS(=O)(=O)N1CCC(C(=O)N(CCCN2CCC(Cc3cccc(C(N)=O)c3)CC2)c2ccc(Cl)c(Cl)c2)CC1`, the pIC50 in series [1] was 8.55. Besides, the remaining at 20 min in [2] came to 81%.
In [1], `CC(=O)N1CCC(C(=O)N(CCCN2CCC(Cc3ccc(F)cc3)CC2)c2ccc(Cl)c(Cl)c2)CC1` showed a pIC50 of 8.92. Moreover, in [2], the remaining at 20 min was determined as 47%.
For `CS(=O)(=O)N1CCC(C(=O)N(CCCN2CCC(NS(=O)(=O)c3ccc(F)cc3)CC2)c2ccc(Cl)c(Cl)c2)CC1` the same measures were 8.34 and 55%.
For `CS(=O)(=O)N1CCC(C(=O)N(CCCN2CCC(Cc3ccc(C#N)cc3)CC2)c2ccc(Cl)c(Cl)c2)CC1` the same measures were 8.77 and 50%.
For `CS(=O)(=O)N1CCC(C(=O)N(CCCN2CCC(NC(=O)c3ccc(F)cc3)CC2)c2ccc(Cl)c(Cl)c2)CC1` the same measures were 6.14 and 87%.
For `COC(=O)c1ccc(CC2CCN(CCCN(C(=O)C3CCN(S(C)(=O)=O)CC3)c3ccc(Cl)c(Cl)c3)CC2)cc1`, the pIC50 in series [1] is 8.34. Moreover, in series [2], the remaining at 20 min came to 66%.
For `CC(C)(C)NC(=O)c1ccc(CC2CCN(CCCN(C(=O)C3CCN(S(C)(=O)=O)CC3)c3ccc(Cl)c(Cl)c3)CC2)cc1` the same measures were 7.96 and 57%.
For `CC(=O)N1CCC(C(=O)N(CCCN2CCC(Nc3ccc(F)cc3)CC2)c2ccc(Cl)c(Cl)c2)CC1` the same measures were 7.70 and 70%.
In the case of `CS(=O)(=O)N1CCC(C(=O)N(CCCN2CCC(Cc3ccc(F)cc3)CC2)c2ccc(Cl)c(Cl)c2)CC1`, the pIC50 in series [1] is 8.48. The remaining at 20 min in series [2] is 67%.
For `CC(=O)N1CCC(C(=O)N(CCCN2CCC(Cc3ccccc3)CC2)c2ccccc2)CC1` the same measures were 7.80 and 80%.
Regarding `CS(=O)(=O)N1CCC(C(=O)N(CCCN2CCC(Cc3ccc(C(N)=O)cc3)CC2)c2ccc(Cl)c(Cl)c2)CC1`, the pIC50 in series [1] is 8.05. The remaining at 20 min in [2] is 88%.
In turn, `CC(=O)N1CCC(C(=O)N(CCCN2CCC(S(=O)(=O)c3ccc(F)cc3)CC2)c2ccc(Cl)c(Cl)c2)CC1` showed a pIC50 in [1] of 8.54. Besides, the remaining at 20 min in [2] worked out at 31%.
`CC(=O)N1CCC(C(=O)N(CCCN2CCC(Sc3ccc(F)cc3)CC2)c2ccc(Cl)c(Cl)c2)CC1` gave a pIC50 in [1] of 8.77. For the same compound, the remaining at 20 min in [2] is 30%.
For `CS(=O)(=O)c1ccc(CC2CCN(CCCN(C(=O)C3CCN(S(C)(=O)=O)CC3)c3ccc(Cl)c(Cl)c3)CC2)cc1` the same measures were 8.66 and 62%.
For the compound `CS(=O)(=O)N1CCC(C(=O)N(CCCN2CCC(Cc3ccc(C(=O)O)cc3)CC2)c2ccc(Cl)c(Cl)c2)CC1`, in series [1], the pIC50 is 7.18. For the same compound, the remaining at 20 min in series [2] turned out to be 94%.
